PKD1 kinase inh – inhibitors of human PKD1 kinase, biochemical, fluorescence polarization | Serine/threonine-protein kinase D1 (Homo sapiens), Q15139 | inhibition, % (concentration not given with the values) | hit rate 0.056% among 200,000 | PKD1 kinase fluorescence polarization assay
Target sequence (Q15139 whole entry, looked up): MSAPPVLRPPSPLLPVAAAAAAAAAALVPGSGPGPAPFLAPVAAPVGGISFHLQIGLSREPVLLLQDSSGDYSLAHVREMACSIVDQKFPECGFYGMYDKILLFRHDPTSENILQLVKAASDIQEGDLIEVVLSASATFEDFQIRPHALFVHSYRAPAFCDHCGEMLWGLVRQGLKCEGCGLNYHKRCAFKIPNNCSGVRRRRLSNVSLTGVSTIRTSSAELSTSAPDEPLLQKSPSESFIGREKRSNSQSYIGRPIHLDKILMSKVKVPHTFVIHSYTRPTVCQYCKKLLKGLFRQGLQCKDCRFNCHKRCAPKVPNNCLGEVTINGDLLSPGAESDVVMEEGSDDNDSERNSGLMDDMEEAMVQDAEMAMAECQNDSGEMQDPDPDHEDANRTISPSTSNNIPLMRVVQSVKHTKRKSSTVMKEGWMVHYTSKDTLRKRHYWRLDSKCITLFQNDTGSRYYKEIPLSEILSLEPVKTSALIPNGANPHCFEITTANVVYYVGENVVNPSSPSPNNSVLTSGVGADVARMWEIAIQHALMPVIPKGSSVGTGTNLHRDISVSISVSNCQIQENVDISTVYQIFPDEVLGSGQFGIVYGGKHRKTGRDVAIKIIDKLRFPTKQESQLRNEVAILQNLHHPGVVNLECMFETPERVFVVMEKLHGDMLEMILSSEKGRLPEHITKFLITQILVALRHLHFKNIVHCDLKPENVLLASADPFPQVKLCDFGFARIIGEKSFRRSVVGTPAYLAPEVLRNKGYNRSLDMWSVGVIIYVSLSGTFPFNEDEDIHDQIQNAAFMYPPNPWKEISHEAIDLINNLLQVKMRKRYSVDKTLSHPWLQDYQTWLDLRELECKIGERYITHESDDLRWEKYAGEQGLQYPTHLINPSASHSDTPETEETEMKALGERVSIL
EBV gp42 block – Epstein-Barr virus gp42 inhibitors, primary screen, biochemical, uHTS, fluorescence polarization | Glycoprotein 42 (Epstein-Barr virus (strain AG876)), Q1HVG2 | Fluorescence polarization binding assay, mP read-out | inhibition, % (tested at 21.74 µM) | hit rate 0.42% among 220,000
RBBP9 inhibitor – human RBBP9 inhibitors, primary screen, biochemical, fluorescence polarization, FP-Rh probe, HTS. Serine hydrolase RBBP9 (Homo sapiens), O75884. recombinant RBBP9. inhibition, % at 7.94 µM. hit rate 0.2% among 220,000;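 active = inhibition above the campaign mean of all tested compounds plus 3 SD, cut at about 14% in these data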;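 note: plate controls were DMSO wells with RBBP9 for no effect and wells lacking RBBP9 protein for full effect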
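System: RBBP9 protein / Quantity: 2.5 µM RBBP9 dispensing solution, before mixing / Also added: Serine-hydrolase probe FP-Rh, 375 nM pre-mixing / Dosing: 7.94 µM single dose, 0.794% DMSO / Timing: enzyme-compound preincubation 30 min, then probe labeling 45 min, 25 °C / Signal: FP readout at 525/598 nm / Controls: DMSO-treated enzyme wells and wells lacking RBBP9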
14-3-3 Bad PPI – inhibitors of 14-3-3 zeta/Bad binding, primary screen, biochemical, TR-FRET, bovine 14-3-3 zeta | inhibition, % at 21.7 µM | 14-3-3 protein zeta/delta (Bos taurus), P63103 | TR-FRET 14-3-3zeta/Dy647-pBad peptide displacement, 1 h | hit rate 0.71% among 220,000;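 active = inhibition above about 70%, limit read from the data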;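 note: 0% = full 14-3-3 plus peptide FRET controls and 100% = background without 14-3-3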
eIF4E-4G inh – eIF4E–eIF4G protein interaction inhibitors, primary screen, biochemical, uHTS, TR-FRET, eIF4GI fragment; hit rate 0.37% among 220,000; Eukaryotic translation initiation factor 4E (Mus musculus) + Eukaryotic translation …; TR-FRET eIF4E-eIF4GI(517-606) binding, 2 h; inhibition, % at 21.7 µM; AID 782, 2007;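 active = inhibition above about 30%, limit read from the data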;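 note: 0% = full FRET control wells and 100% = background wells lacking eIF4GI fragment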
Active calls of the source: *; · = no result given; [ ] = another dose, or the depositor's remark. Most compounds without a hit are left out; they make up all but 1.6% or so of the library. Cut-off read from the data, not from the text of the source, unless noted: active = inhibition above about 50%; inactive = the rest.

SMILES | PKD1 kinase inh | EBV gp42 block | RBBP9 inhibitor | 14-3-3 Bad PPI | eIF4E-4G inh
CCc1cc(=O)[nH]c(SCCC(F)=C(F)F)n1 | -3 | -7 | -3 | -11 | -1
O=C(Nc1cc(F)c(Br)cc1F)c1ccc(Cl)cc1 | · | 3 | -3 | 5 | -2
CN(C)c1nc(Nc2ccccc2)nc(Oc2ccc(=O)[nH]n2)n1 | -9 | -18 | -2 | 11 | 2
C=CCn1c(SCC(=O)c2[nH]c(C)c(C(=O)OCC)c2C)nc2scc(-c3ccc(OC)c(OC)c3)c2c1=O | -1 | -30 | -4 | 82* | 13
Cc1cc(NC(=O)c2ccc(S(=O)(=O)N3CCCC3)cc2)nc2c1c(=O)oc1ccccc12 | -3 | -11 | -5 | 14 | 6
Cc1cc(O)c(/C=N/OCc2ccc(Cl)cc2Cl)c(=O)o1 | -6 | -3 | 1 | -7 | 76*
NNC(=S)Nc1cccc(-c2n[nH]c(=S)o2)c1 | · | -11 | -10 | -1 | -12
Cc1cccc(-n2c(N)c(C(=O)NCCN3CCOCC3)c3nc4ccccc4nc32)c1 | -4 | -9 | 0 | 71* | -2
CC(C)(C)C1=Nn2c(nnc2-c2ccccn2)SC1 | -5 | -28 | -3 | 12 | 51*
O=C(/C=C\c1ccc(-c2cccc([N+](=O)[O-])c2)o1)N1CCOCC1 | -1 | 1 | 8 | -11 | -2
O=C(Nc1nccs1)c1cc2cc(Cl)ccc2oc1=O | · | -6 | 2 | 71* | -5
CN(C)c1ccnc2c[cH-]cc12.[Fe].c1ccc(-[c-]2[c-](-c3ccccc3)[c-](-c3ccccc3)[c-](-c3ccccc3)[c-]2-c2ccccc2)cc1 (stereo unspecified) | · | -2 | · | 50 | 41*
Cc1ccc(/C=c2/sc3nnc(-c4ccccc4Cl)n3c2=O)o1 | -2 | -15 | 1 | 5 | 1
COC(=O)C1CSC(C(=O)OC)N1C(=O)CN1CCN(c2ccc(OC)cc2)CC1 (stereo unspecified) | -4 | 4 | -9 | -5 | 1
N#Cc1c(N)sc(=S)c2c1CCN(Cc1ccccc1)C2 | · | 84* | · | 20 | -17
NS(=O)(=O)c1ccc(O)c(N2C(=O)c3cccc4c(C(=O)c5ccccc5)ccc(c34)C2=O)c1 | 4 | -1 | -4 | 12 | 8
CC(C)C(C(=O)Nc1nccs1)c1ccccc1 (stereo unspecified) | 20 | 4 | 1 | -3 | 1
CC1CCc2cc(F)ccc2N1C(=O)CSc1nnc2c(n1)[nH]c1ccc(F)cc12 (stereo unspecified) | 10 | -13 | -4 | 13 | -20
O=C1CCNc2c(Cl)cc(Cl)cc21 | · | 71* | -12 | -16 | 0
COc1ccccc1NS(=O)(=O)/C=C/c1ccccc1 | -7 | -15 | -2 | -24 | 4
CC(=O)NC1=NN(C(C)=O)C(c2ccco2)S1 (stereo unspecified) | · | -14 | 2 | 11 | 3
COc1ccc(-c2csc(Nc3ccc(S(N)(=O)=O)cc3)n2)cc1 | -4 | -2 | 0 | 70*[fluorescence artefact?] | 13
COC(=O)c1ccccc1Oc1ccc(NC(=O)C(C)(C)CCl)cc1 | -7 | 7 | -4 | -12 | 3
CC(C)CC(=O)N=C1SC2CS(=O)(=O)CC2N1Cc1ccccc1Cl (stereo unspecified) | · | -12 | -17 | -2 | 11
CCN(CC)C(=O)COC(=O)c1cc(-c2ccco2)nc2ccccc12 | 0 | 52* | -6 | 24 | 34*
SMILES | PKD1 kinase inh | EBV gp42 block | RBBP9 inhibitor | 14-3-3 Bad PPI | eIF4E-4G inh
CC1CCc2cc(F)ccc2N1C(=O)CCC(=O)O (stereo unspecified) | -18 | -27 | -3 | -5 | -8
O=C(NCN1C(=O)C2C3C=CC(C3)C2C1=O)Nc1ccccn1 (stereo unspecified) | -8 | -7 | -1 | -5 | 4
Cc1n[nH]c(=O)nc1NCc1ccco1 | -5 | -3 | 4 | 3 | 74*
CCC(=O)Nc1cccc(NC(=O)c2ccc(C)cc2Cl)c1 | -5 | -1 | -7 | 31 | 3
CN1CCN(C(CC(=O)Nc2cccc(O)c2)C(=O)O)CC1 (stereo unspecified) | -5 | -10 | 5 | -20 | -1
COc1ccc(Cn2nnnc2C(CC(C)C)N2CCC(C(N)=O)CC2)cc1 (stereo unspecified) | 3 | -23 | -5 | -2 | -4
c1ccc(-c2nc(NCc3cccnc3)c3oc4ccccc4c3n2)cc1 | 10 | 5 | -19 | 81* | -6
CCOC(=O)N1CCN(Cc2ccccc2Cl)CC1 | -7 | -14 | -7 | 75* | -1
O=C(Nc1cc(C(F)(F)F)ccc1N1CCOCC1)c1ccccc1F | -6 | -17 | -3 | 73* | 2
Cc1cc(CSc2ccccc2)ccc1NC(=O)c1cccc([N+](=O)[O-])c1 | 1 | -12 | -4 | 5 | 72*[fluorescence artefact?]
CC1=NC(C#N)=C(C#N)NC(C)(C)C1 | -1 | -12 | -2 | -1 | -4
CC[N+]1=CN(c2ccccc2)C(C)=CC1(C)C | 8 | -28 | -7 | 82*[fluorescence artefact?] | 2
c1ccc(N2CCN(Cc3ccnc4ccccc34)CC2)cc1 | 1 | -13 | -12 | 71* | 3
N#CC(C#N)=C1c2cc(S(N)(=O)=O)ccc2-c2ccc(S(N)(=O)=O)cc21 | -9 | 30 | -8 | 81* | 11
CCN1/C(=C\C=C2\C(=O)N(c3ccccc3)C(=S)N2C)Sc2ccccc21 | -3 | 8 | -13 | 95* | -8
CC(=S)c1c(C)cc2cc(C)ccn12 | -10 | -7 | -4 | -17 | 2
CNC(=O)COC(=O)c1cc(-c2ccco2)nc2ccccc12 | · | 31 | 4 | 61 | 38*
CCN1C(=O)/C(=C\c2ccc(-c3ccc([N+](=O)[O-])cc3OC)o2)SC1=Nc1cccc(C(=O)O)c1 | -1 | 81* | -2 | 60 | 64*
CC(C)(CCl)C(=O)Nc1ccc(OC(F)(F)F)cc1 | 4 | 61* | -8 | 4 | -3
O=C(Nc1ccc(F)cc1)C1CCCCC1 | -8 | -5 | -6 | 15 | -2
O=C(c1ccccc1)c1nn(-c2ccc(Cl)cc2)c(=O)cc1C(F)(F)F | -1 | -5 | -1 | 1 | 7
NNC(=O)C(=O)NCCCN1CCOCC1 | 9 | -15 | -7 | 9 | 0
CC(=O)Nc1cc(NC(C)=O)cc(-c2nc3ccccc3[nH]2)c1 | 0 | 0 | 6 | -10 | 0

Screening data deposited in PubChem BioAssay by several laboratories.
